Tests used:
Format in all cases: functional
[1] = tested on: HOP-92; experiment: Growth inhibition of human HOP92 cells at 10 uM after 48 hrs by sulforhodamine B assay; settings: HOP-92, 48 h, read-out: GI
Outline: (§1)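 NCI one-dose primary screen at 10 (printed mM) across the 60-line panel. Cells in RPMI 1640 with 5% FBS and 2 mM L-glutamine, plated at 5000–40,000 cells/well and incubated 24 h before dosing. Exposure 48 h at 37 °C, 5% CO2. Adherent cells were fixed with cold TCA, suspension cells fixed after settling. SRB stain, absorbance 515 nm. Reported as percent growth of treated cells relative to control.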

[2] = tested on: SF-539; experiment: Growth inhibition of human SF539 cells at 10 uM after 48 hrs by sulforhodamine B assay; settings: SF-539, 48 h, read-out: GI; outline: as §1
[3] = Growth inhibition of human Hs 578T cells at 10 uM after 48 hrs by sulforhodamine B assay; settings: read-out: GI; outline: as §1
[4] = tested on: NCI-H522; experiment: Growth inhibition of human NCI-H522 cells at 10 uM after 48 hrs by sulforhodamine B assay; settings: NCI-H522, 48 h, read-out: GI; outline: as §1
[5] = tested on: SF-539; experiment: Cytotoxicity against human SF539 cells after 48 hrs by sulforhodamine B assay; settings: SF-539, 48 h
Outline: (§2)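 NCI 60-panel screen. Cells were grown in RPMI 1640 with 5% FBS and L-glutamine and plated at 5000–40,000 cells/well according to doubling time. They were preincubated 24 h at 37 °C, 5% CO2, then exposed 48 h to five 10-fold dilutions. Adherent cells were fixed with cold TCA, final 10%; suspension cells were fixed after settling. Cells were stained with 0.4% SRB and read at 515 nm. Tz/C/Ti growth curves gave GI50, TGI and LC50.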

[6] = tested on: SNB-19; experiment: Growth inhibition of human SNB19 cells at 10 uM after 48 hrs by sulforhodamine B assay; settings: SNB-19, 48 h, read-out: GI
Outline: (§3)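 NCI-60 single-dose screen. Cells grown in RPMI 1640 with 5% FBS and L-glutamine, plated at 5000–40,000 cells/well by doubling time, and preincubated 24 h at 37 °C, 5% CO2. Compound stocks in DMSO, added at one concentration, then incubated 48 h. Adherent cells fixed with cold TCA (10% final), stained with 0.4% SRB, dye solubilized in 10 mM Tris base, A515 read. Reported as percent growth relative to untreated control.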

[7] = tested on: CCRF-CEM; experiment: Growth inhibition of human CCRF-CEM cells at 10 uM after 48 hrs by sulforhodamine B assay; settings: read-out: GI; outline: as §1
[8] = tested on: HOP-62; experiment: Growth inhibition of human HOP62 cells at 10 uM after 48 hrs by sulforhodamine B assay; settings: HOP-62, 48 h, read-out: GI; outline: as §1
[9] = tested on: UACC-257; experiment: Cytotoxicity against human UACC257 cells after 48 hrs by sulforhodamine B assay; settings: UACC-257, 48 h
Outline: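 NCI 60 panel five-dose screen. Cells in RPMI 1640 with 5% FBS and 2 mM L-glutamine, plated at 5000–40,000 cells/well and preincubated 24 h. Compounds were tested at five 10-fold concentrations (0.01–100) for 48 h at 37 °C, 5% CO2. Cells were fixed with TCA and stained with SRB, absorbance 515 nm. GI50, TGI and LC50 were taken from % growth curves against time-zero and control.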

[10] = tested on: SNB-75; experiment: Growth inhibition of human SNB75 cells at 10 uM after 48 hrs by sulforhodamine B assay; settings: SNB-75, 48 h, read-out: GI; outline: as §3
[11] = tested on: NCI-H23; experiment: Growth inhibition of human NCI-H23 cells at 10 uM after 48 hrs by sulforhodamine B assay; settings: NCI-H23, 48 h, read-out: GI; outline: as §1
[12] = tested on: SK-MEL-5; experiment: Cytotoxicity against human SK-MEL-5 cells after 48 hrs by sulforhodamine B assay; settings: SK-MEL-5, 48 h; outline: as §2
[13] = tested on: MDA-MB-468; experiment: Cytotoxicity against human MDA-MB-468 cells after 48 hrs by sulforhodamine B assay; settings: MDA-MB-468, 48 h; outline: as §2
[14] = tested on: OVCAR-4; experiment: Cytotoxicity against human OVCAR4 cells after 48 hrs by sulforhodamine B assay; settings: OVCAR-4, 48 h; outline: as §2
[15] = tested on: NCI-H23; experiment: Cytotoxicity against human NCI-H23 cells after 48 hrs by sulforhodamine B assay; settings: NCI-H23, 48 h; outline: as §2
[16] = tested on: T47D; experiment: Growth inhibition of human T47D cells at 10 uM after 48 hrs by sulforhodamine B assay; settings: read-out: GI; outline: as §3
[17] = tested on: KM12; experiment: Cytotoxicity against human KM12 cells after 48 hrs by sulforhodamine B assay; settings: KM12, 48 h; outline: as §2
[18] = tested on: UO-31; experiment: Growth inhibition of human UO31 cells at 10 uM after 48 hrs by sulforhodamine B assay; settings: UO-31, 48 h, read-out: GI; outline: as §3
[19] = tested on: HCT-15; experiment: Cytotoxicity against human HCT15 cells after 48 hrs by sulforhodamine B assay; settings: HCT-15, 48 h; outline: as §2
[20] = tested on: U-251; experiment: Growth inhibition of human U251 cells at 10 uM after 48 hrs by sulforhodamine B assay; settings: U-251, 48 h, read-out: GI; outline: as §3
[21] = tested on: KM12; experiment: Growth inhibition of human KM12 cells at 10 uM after 48 hrs by sulforhodamine B assay; settings: KM12, 48 h, read-out: GI; outline: as §1
[22] = tested on: MDA-MB-231; experiment: Cytotoxicity against human MDA-MB-231 cells after 48 hrs by sulforhodamine B assay; settings: MDA-MB-231, 48 h; outline: as §2
[23] = tested on: UACC-257; experiment: Growth inhibition of human UACC257 cells at 10 uM after 48 hrs by sulforhodamine B assay; settings: UACC-257, 48 h, read-out: GI; outline: as §3
[24] = tested on: MOLT-4; experiment: Cytotoxicity against human MOLT4 cells after 48 hrs by sulforhodamine B assay; settings: MOLT-4, 48 h; outline: as §2
[25] = tested on: SF-268; experiment: Cytotoxicity against human SF268 cells after 48 hrs by sulforhodamine B assay; settings: SF-268, 48 h; outline: as §2
[26] = tested on: RXF 393; experiment: Cytotoxicity against human RXF393 cells after 48 hrs by sulforhodamine B assay; settings: RXF 393, 48 h; outline: as §2
[27] = tested on: MOLT-4; experiment: Growth inhibition of human MOLT4 cells at 10 uM after 48 hrs by sulforhodamine B assay; settings: MOLT-4, 48 h, read-out: GI; outline: as §1
[28] = tested on: CAKI-1; experiment: Cytotoxicity against human Caki1 cells after 48 hrs by sulforhodamine B assay; settings: CAKI-1, 48 h; outline: as §2
[29] = read-out: LC50 (the source's name)

Molecule `O=C(CCc1nnc(-c2ccc(Cl)cc2Cl)o1)c1nc2ccccc2[nH]1` has an inhibition of growth at 10 µM [1] of 93.3%, an inhibition of growth at 10 µM [2] of 4.76% and an inhibition of growth at 10 µM [3] of 17.7%. For the same molecule, the inhibition of growth at 10 µM [4] was 50.2%, the GI50 [5] was 10.5 µM and the TGI [5] was 39.6 µM. For the same molecule, the CC50 [5, 29] was 100 µM, the inhibition of growth at 10 µM [6] was 24.9% and the inhibition of growth at 10 µM [7] was 52.7%. For the same molecule, the inhibition of growth at 10 µM [8] was 28.4%, the GI50 [9] was 13.7 µM and the TGI [9] was 44.4 µM. For the same molecule, the CC50 [9, 29] was 100 µM, the inhibition of growth at 10 µM [10] was 36.6% and the inhibition of growth at 10 µM [11] was 38.1%. The GI50 [12] was 2.88 µM, the TGI [12] was 14.9 µM and the CC50 [12, 29] was 64.6 µM. It also gave a GI50 [13] of 0.797 µM, a TGI [13] of 12.2 µM and a CC50 [13, 29] of 100 µM. The GI50 [14] was 5.93 µM, the TGI [14] was 100 µM and the CC50 [14, 29] was 100 µM. For the same molecule, the GI50 [15] was 3.23 µM, the TGI [15] was 63.2 µM and the CC50 [15, 29] was 100 µM. It also gave an inhibition of growth at 10 µM [16] of 48%, a GI50 [17] of 3.16 µM and a TGI [17] of 11 µM. It also gave a CC50 [17, 29] of 100 µM, an inhibition of growth at 10 µM [18] of 48% and a GI50 [19] of 5.13 µM. The TGI [19] was 48.6 µM, the CC50 [19, 29] was 100 µM and the inhibition of growth at 10 µM [20] was 47.5%. For the same molecule, the inhibition of growth at 10 µM [21] was 71.3%, the GI50 [22] was 2.68 µM and the TGI [22] was 42.6 µM. The CC50 [22, 29] was 100 µM, the inhibition of growth at 10 µM [23] was 21.4% and the GI50 [24] was 4.07 µM. For the same molecule, the TGI [24] was 25.8 µM, the CC50 [24, 29] was 100 µM and the GI50 [25] was 7.3 µM. For the same molecule, the TGI [25] was 46.6 µM, the CC50 [25, 29] was 100 µM and the GI50 [26] was 4.3 µM. The TGI [26] was 49.7 µM, the CC50 [26, 29] was 100 µM and the inhibition of growth at 10 µM [27] was 79.3%. The GI50 [28] was 3.49 µM, the TGI [28] was 41.1 µM and the CC50 [28, 29] was 100 µM.

Reference: ChEMBL document CHEMBL2040797, “Synthesis of benzimidazoles bearing oxadiazole nucleus as anticancer agents” (2012)
